Values after ≈ are worked out from the molar mass of the structure shown. Bounds are passed on as bounds.

The record followed here is ChEMBL document CHEMBL1139285, “TRAIL-enhancing activity of Erythrinan alkaloids from Erythrina velutina” (Bioorg Med Chem Lett, 2009).

Assay [1] relates to Jurkat. Kind of assay: Cytotoxicity against human Jurkat cells in presence and relative to TRAIL. The class given is functional, cell-based. The gist of the method: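 Jurkat cell proliferation test run with each isolate in combination with TRAIL, to measure enhancement of TRAIL cytotoxicity; values expressed relative to the cell proliferation rate at 0.125.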
Assay [2] deals with Jurkat. Kind of assay: Growth inhibition of human Jurkat cells at 50 ug/mL. Format: functional.
Assay [3] deals with Jurkat. Kind of assay: Growth inhibition of human Jurkat cells. Format: functional, cell-based.
In assay [4] the test system is Jurkat. Kind of assay: Cytotoxicity against human Jurkat cells in presence and relative to TRAIL at 50 ug/mL. Format: functional. The gist of the method: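 Proliferation assay in Jurkat cells exposed to each isolated alkaloid together with TRAIL. Results are expressed relative to the cell proliferation rate at […].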

The IC50 is the midpoint of a concentration-inhibition curve. Read a high IC50 as lower potency. For orientation: inhibition means the percentage by which the read-out fell short of the control. Read a high inhibition as a strong effect. Consider `COc1cc2c(cc1OC)[C@]13C[C@@H](OC)C=CC1=CCN3CC2` [ERYSOTRINE], for which the results for the IC50 in the assay with Jurkat [1] and in the assay with Jurkat [3] were 7.2 mg/L (≈ 23 µM) and greater than 50 mg/L, respectively. The inhibition at 50 µg/mL with Jurkat [2] worked out at 45%.
For `COc1cc2c(cc1O[C@@H]1O[C@H](CO)[C@@H](O)[C@H](O)[C@H]1O)CCN1CC=C3C=C[C@H](OC)C[C@]321` [GRYCOERYSODINE], the figures for the IC50 in the assay with Jurkat [1] and with Jurkat [3] were 44 mg/L (≈ 95.3 µM) and greater than 50 mg/L, respectively. The molecule further came in with an inhibition at 50 µg/mL in the assay with Jurkat [2] of 4.7%.
In the case of `C[N+](C)(C)[C@H](Cc1c[nH]c2ccccc12)C(=O)[O-]` [HYPAPHORINE], the IC50 in the assay with Jurkat [1] and in the assay with Jurkat [3] was greater than 50 mg/L throughout. Besides, the inhibition at 50 µg/mL in the assay with Jurkat [2] is 5.8%; in the assay with Jurkat [4], 20%.
As for `CO[C@H]1C=CC2=CCN3CCc4cc5c(cc4[C@]23C1)OCO5` [ERYTHRALINE], the IC50 worked out at 5 mg/L (≈ 16.8 µM) with Jurkat [1] and 23 mg/L (≈ 77.3 µM) in the assay on Jurkat [3].
On the same counts, the results for `O=c1cc(-c2ccc(O)cc2)oc2cc(O)cc(O)c12` [APIGENIN] are 6.7 mg/L (≈ 24.8 µM) and 30 mg/L (≈ 111 µM).
On to `COC(=O)c1cc2c(cn1)CCN1CC=C3C=C[C@H](OC)C[C@]321` [ERYMELANTHINE], for which the IC50 in the assay with Jurkat [1] and with Jurkat [3] was greater than 50 mg/L throughout. Besides, the inhibition at 50 µg/mL was found to be 1.1% in the assay on Jurkat [2] and 24.2% with Jurkat [4].
In the case of `COc1cc2c(cc1O)CCN1CC=C3C=C[C@H](OC)C[C@]321` [ERYSODINE], the IC50 stood at 4.9 mg/L (≈ 16.4 µM) in the assay with Jurkat [1] and 10.8 mg/L (≈ 36.1 µM) in the assay with Jurkat [3].
Take `COc1cc2c(cc1O)CC[N+]1([O-])CC=C3C=C[C@H](OC)C[C@]321` (stereo not given in full): the IC50 with Jurkat [1] and with Jurkat [3] was greater than 50 mg/L each time. The inhibition at 50 µg/mL in the assay on Jurkat [2] was 2.4%; in the assay on Jurkat [4], 18.9%.
For the molecule `CC[C@]1(O)C[C@H]2CN(CCc3c([nH]c4ccccc34)[C@@](C(=O)OC)(c3cc4c(cc3OC)N(C=O)[C@H]3[C@@](O)(C(=O)OC)[C@H](OC(C)=O)[C@]5(CC)C=CCN6CC[C@]43[C@@H]65)C2)C1` [VINCRISTINE], in the assay on Jurkat [3], the IC50 amounted to 0.0031 mg/L (≈ 0.00376 µM).
In the case of `COc1cc2c(cc1O)[C@]13C[C@@H](OC)C=CC1=CCN3CC2` [ERYSOVINE], the IC50 in the assay with Jurkat [1] was 14.2 mg/L (≈ 47.4 µM); with Jurkat [3] it was 24 mg/L (≈ 80.2 µM).
As for `CO[C@H]1C=CC2=CC(=O)N3CCc4cc5c(cc4[C@]23C1)OCO5`, the IC50 was 22 mg/L (≈ 70.7 µM) in the assay on Jurkat [1] and greater than 50 mg/L in the assay with Jurkat [3]. In the assay on Jurkat [2], this molecule displayed an inhibition at 50 µg/mL of 37%.
